Consider two compounds from ChEMBL document CHEMBL4699460, “Integrating DNA-encoded chemical libraries with virtual combinatorial library screening: Optimizing a PARP10 inhibitor” (Bioorg Med Chem Lett, 2020).

Experiment [1] deals with T1, Protein mono-ADP-ribosyltransferase PARP10 (Homo sapiens, UniProt Q53GL7).
T1 sequence (Q53GL7 whole entry): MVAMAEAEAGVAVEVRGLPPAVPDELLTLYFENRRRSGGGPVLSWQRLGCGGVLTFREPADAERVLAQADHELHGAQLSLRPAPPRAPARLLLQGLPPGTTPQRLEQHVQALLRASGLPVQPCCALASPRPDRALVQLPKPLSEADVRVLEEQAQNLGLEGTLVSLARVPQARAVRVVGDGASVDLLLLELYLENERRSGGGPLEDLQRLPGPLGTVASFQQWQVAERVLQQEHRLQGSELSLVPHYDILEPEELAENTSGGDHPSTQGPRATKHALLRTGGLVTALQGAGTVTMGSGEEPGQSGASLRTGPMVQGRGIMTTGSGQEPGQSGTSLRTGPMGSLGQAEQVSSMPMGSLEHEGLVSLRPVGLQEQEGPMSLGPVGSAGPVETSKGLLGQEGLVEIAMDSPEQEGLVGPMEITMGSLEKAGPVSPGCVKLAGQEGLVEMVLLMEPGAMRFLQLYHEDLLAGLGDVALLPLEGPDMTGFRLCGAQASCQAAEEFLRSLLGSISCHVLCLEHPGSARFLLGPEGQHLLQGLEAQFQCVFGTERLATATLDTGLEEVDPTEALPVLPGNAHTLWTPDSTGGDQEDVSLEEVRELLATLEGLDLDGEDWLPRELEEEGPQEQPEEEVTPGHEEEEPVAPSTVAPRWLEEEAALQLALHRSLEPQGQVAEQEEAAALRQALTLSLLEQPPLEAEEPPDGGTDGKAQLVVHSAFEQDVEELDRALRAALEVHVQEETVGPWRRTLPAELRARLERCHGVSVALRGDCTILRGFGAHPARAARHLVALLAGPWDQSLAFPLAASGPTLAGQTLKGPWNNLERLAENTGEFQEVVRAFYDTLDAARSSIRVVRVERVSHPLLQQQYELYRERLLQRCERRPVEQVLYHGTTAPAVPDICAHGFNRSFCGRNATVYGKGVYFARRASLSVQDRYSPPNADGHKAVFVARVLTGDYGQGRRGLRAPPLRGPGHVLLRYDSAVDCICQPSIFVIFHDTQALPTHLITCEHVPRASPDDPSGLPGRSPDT
Kind of experiment: Inhibition of N-terminal FLAG-tagged and C-terminal strep-tagged human PARP10 (805 to 1025 residues) expressed in baculovirus infected Sf9 cells assessed as reduction in NAD+-dependent ADP ribosylation using histone as substrate incubated for 1 hr in presence of biotinylated NAD+ and activated DNA by chemiluminescence based microplate reader assay. The method, boiled down: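 The IC50 was derived from a concentration-dependent inhibition curve for PARP10 in the histone ADP-ribosylation assay.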

Experiment [2] has as its target Poly [ADP-ribose] polymerase 2 (Homo sapiens) (UniProt Q9UGN5). Kind of experiment: Inhibition of N-terminal GST tagged human PARP2 (2 to 583 residues) expressed in baculovirus infected Sf9 cells assessed as reduction in NAD+-dependent ADP ribosylation using histone as substrate at 10 uM incubated for 1 hr in presence of biotinylated NAD+ and activated DNA by chemiluminescence based microplate reader assay relative to control.

Experiment [3] addresses Protein mono-ADP-ribosyltransferase PARP6 (Homo sapiens) (UniProt Q2NL67). Put plainly: Inhibition of N-terminal GST tagged full length human PARP6 expressed in baculovirus infected Sf9 cells assessed as reduction in NAD+-dependent ADP ribosylation using histone as substrate at 10 uM incubated for 1 hr in presence of biotinylated NAD+ and activated DNA by chemiluminescence based microplate reader assay relative to control.

In experiment [4] the target is T2, Protein mono-ADP-ribosyltransferase PARP11 (Homo sapiens) (UniProt Q9NR21).
T2 sequence (whole entry): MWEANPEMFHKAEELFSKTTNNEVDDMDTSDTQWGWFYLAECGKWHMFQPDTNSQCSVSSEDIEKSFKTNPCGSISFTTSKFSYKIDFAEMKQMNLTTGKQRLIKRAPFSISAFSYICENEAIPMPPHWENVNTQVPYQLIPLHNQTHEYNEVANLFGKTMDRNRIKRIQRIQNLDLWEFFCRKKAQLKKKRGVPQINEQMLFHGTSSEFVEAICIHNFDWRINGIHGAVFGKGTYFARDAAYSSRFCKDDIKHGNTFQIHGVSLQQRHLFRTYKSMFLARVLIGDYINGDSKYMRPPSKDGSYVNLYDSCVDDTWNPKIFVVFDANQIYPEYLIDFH
Put plainly: Inhibition of N-terminal GST tagged human PARP11 (8 to 338 residues) expressed in baculovirus infected Sf9 cells assessed as reduction in NAD+-dependent ADP ribosylation using histone as substrate at 10 uM incubated for 1 hr in presence of biotinylated NAD+ and activated DNA by chemiluminescence based microplate reader assay relative to control.

Experiment [5] concerns the target T3, Protein mono-ADP-ribosyltransferase PARP15 (Homo sapiens) (UniProt Q460N3).
T3 sequence (whole entry): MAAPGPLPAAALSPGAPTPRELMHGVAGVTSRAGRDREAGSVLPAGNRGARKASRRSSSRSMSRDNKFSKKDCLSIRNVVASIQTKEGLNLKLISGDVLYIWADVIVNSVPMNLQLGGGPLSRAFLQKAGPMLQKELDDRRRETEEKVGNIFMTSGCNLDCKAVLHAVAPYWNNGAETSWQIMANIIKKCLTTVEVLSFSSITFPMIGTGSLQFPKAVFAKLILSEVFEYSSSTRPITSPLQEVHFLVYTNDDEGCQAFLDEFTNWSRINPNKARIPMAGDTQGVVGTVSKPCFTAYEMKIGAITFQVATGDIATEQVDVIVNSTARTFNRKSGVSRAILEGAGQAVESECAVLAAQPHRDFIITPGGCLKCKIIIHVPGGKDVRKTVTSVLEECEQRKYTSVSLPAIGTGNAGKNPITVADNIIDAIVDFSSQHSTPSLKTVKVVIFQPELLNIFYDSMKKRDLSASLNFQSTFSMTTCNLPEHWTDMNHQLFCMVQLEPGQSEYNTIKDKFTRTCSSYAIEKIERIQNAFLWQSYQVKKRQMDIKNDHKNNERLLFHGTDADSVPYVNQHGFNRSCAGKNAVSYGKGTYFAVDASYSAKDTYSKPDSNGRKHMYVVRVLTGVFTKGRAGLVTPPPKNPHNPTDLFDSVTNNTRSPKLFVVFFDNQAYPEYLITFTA
Kind of experiment: Inhibition of N-terminal GST-tagged human PARP15 (221 to 444 residues) expressed in Escherichia coli assessed as reduction in NAD+-dependent ADP ribosylation using histone as substrate at 10 uM incubated for 1 hr in presence of biotinylated NAD+ and activated DNA by chemiluminescence based microplate reader assay relative to control.

In experiment [6] the target is Poly [ADP-ribose] polymerase 1 (Homo sapiens) (UniProt P09874). Put plainly: Inhibition of N-terminal GST tagged human PARP1 (2 to 1041 residues) expressed in baculovirus infected Sf9 cells assessed as reduction in NAD+-dependent ADP ribosylation using histone as substrate at 10 uM incubated for 1 hr in presence of biotinylated NAD+ and activated DNA by chemiluminescence based microplate reader assay relative to control.
Poly [ADP-ribose] polymerase 1 (Homo sapiens), sequence (P09874 whole entry, the tested form may be a part): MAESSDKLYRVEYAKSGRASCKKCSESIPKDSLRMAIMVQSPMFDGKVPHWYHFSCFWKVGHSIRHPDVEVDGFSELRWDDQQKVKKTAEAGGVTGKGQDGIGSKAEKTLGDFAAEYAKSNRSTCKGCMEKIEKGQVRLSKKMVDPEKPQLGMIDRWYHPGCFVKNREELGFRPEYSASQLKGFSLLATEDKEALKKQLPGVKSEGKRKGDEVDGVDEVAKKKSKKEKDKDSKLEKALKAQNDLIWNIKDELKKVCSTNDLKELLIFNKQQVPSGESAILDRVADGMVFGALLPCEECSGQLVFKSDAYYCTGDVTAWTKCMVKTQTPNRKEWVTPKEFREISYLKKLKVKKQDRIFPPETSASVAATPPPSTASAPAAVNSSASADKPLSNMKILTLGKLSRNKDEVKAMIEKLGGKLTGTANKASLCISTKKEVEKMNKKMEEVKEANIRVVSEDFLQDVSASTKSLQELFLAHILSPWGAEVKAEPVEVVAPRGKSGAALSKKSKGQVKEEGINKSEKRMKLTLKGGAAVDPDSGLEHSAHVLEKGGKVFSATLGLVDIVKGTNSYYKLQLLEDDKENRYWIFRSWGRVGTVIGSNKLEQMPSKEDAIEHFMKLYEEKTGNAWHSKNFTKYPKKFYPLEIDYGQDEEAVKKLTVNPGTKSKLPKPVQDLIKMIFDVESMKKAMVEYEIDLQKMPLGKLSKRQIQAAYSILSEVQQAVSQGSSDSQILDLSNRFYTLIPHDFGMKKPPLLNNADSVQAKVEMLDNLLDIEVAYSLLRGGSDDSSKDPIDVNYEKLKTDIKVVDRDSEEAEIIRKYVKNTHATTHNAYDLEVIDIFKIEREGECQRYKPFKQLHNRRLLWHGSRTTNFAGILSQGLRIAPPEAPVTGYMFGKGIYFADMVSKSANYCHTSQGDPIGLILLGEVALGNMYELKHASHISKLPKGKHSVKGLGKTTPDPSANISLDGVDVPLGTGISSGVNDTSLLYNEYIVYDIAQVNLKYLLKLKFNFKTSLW

Some results are limits rather than exact numbers.

Poly [ADP-ribose] polymerase 2 (Homo sapiens), sequence (Q9UGN5 whole entry, the tested form may be a part): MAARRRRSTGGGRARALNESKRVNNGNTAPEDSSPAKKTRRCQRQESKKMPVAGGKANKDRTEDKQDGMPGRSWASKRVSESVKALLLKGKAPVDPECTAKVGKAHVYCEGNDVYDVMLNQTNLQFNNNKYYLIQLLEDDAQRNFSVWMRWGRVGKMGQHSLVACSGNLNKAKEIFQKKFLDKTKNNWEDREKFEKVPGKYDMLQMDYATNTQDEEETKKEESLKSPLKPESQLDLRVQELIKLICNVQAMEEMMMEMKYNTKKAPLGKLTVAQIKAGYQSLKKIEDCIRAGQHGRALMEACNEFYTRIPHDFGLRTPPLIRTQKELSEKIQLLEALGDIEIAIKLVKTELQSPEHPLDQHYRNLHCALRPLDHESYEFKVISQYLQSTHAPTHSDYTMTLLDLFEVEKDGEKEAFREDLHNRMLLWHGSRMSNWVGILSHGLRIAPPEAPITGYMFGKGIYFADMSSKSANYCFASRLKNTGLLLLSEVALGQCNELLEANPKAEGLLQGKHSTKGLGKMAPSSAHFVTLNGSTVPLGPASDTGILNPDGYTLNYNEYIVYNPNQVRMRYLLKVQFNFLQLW
Protein mono-ADP-ribosyltransferase PARP6 (Homo sapiens), sequence (Q2NL67 whole entry): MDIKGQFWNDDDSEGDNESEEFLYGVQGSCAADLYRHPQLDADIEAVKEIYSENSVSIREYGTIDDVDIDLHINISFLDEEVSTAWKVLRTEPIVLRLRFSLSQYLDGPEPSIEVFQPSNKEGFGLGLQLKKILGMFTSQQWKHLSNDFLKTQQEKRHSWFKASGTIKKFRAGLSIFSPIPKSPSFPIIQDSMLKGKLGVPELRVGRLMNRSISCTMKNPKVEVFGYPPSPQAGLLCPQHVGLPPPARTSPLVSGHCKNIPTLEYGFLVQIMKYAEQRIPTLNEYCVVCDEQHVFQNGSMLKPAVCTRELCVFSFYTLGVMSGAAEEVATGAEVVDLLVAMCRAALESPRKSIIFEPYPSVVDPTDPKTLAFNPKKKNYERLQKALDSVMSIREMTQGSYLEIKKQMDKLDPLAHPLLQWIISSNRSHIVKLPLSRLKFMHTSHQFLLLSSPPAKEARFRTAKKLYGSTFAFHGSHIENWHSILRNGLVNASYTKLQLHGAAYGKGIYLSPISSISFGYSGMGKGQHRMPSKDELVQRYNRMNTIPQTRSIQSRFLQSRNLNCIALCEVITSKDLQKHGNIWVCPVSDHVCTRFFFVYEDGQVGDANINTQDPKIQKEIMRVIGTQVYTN

For the compound `CC1(CNC(=O)COc2cccc3c2CCCC3=O)CCN(C(=O)CCc2nc3ccccc3[nH]c2=O)CC1`, in experiment [1], the IC50 (in general, the concentration needed to halve the response being measured) came out at 3.9 µM. Besides, the inhibition (in general, the drop in the measured response relative to a control, in per cent) in experiment [2] is 100%; in experiment [3] it was 0%; in experiment [4], over 50%; in experiment [5], 10%; in experiment [6] it was over 50%.

Regarding `CNC(=O)[C@H](CNC(=O)CCc1nc2ccccc2[nH]c1=O)NC(=O)c1ccc2c(c1)CCCC2=O`, the IC50 in experiment [1] was 6 µM. Moreover, the inhibition in experiment [2], in experiment [3], in experiment [4], in experiment [5] and in experiment [6] was under 25% throughout.
